# STAT1 blocker – STAT1 signaling inhibition; NIH 3T3 STAT1-luciferase reporter, IFN-gamma, luminescence; inhibition, % at 5.5 µM; actives 0.35% (n = 200,000);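 active means inhibition above a set limit, the mean inhibition across all tested compounds plus 3 SD, cut at about 34% in these data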;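 further: 0% = IFN-gamma with DMSO and 100% = IFN-gamma with 300 µM nifuroxazide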
# STAT1 activator – increases IFN-gamma driven STAT1 reporter signal; actives 2.6% (n = 200,000); AID 932; NIH 3T3 STAT1-luciferase reporter, luminescence; 100% = IFN-gamma alone, no compound; activation (% of control), % at 5.5 µM;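 active means activation above the screen-wide mean activation plus 3 SD, cut at about 130% in these data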;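 further: raw ratio to IFN-gamma control signal so 100% means no change and 0% no light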
# STAT3 act – STAT3 signaling activation; U3A cells, IL-6 STAT3-luciferase reporter, luminescence; 100% = signal with IL-6 EC80 alone; activation (% of control), % at 5.6 µM; AID 871; actives 0.91% (n = 190,000);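 active means activation above the screen-wide mean of compound activation plus 3 SD, cut at about 130% in these data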;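 further: 0% = background luminescence of wells with medium and substrate only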
#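 Material: STAT3-luciferase reporter U3A cells; Probe or stimulus: IL-6 (33 ng/mL); Incubation: compound pre-incubation 1 h before IL-6, then 6 h stimulation at 37 °C; Technique: luminescence from STAT3-driven luciferase reporter; Evaluation: % activation versus median of IL-6-stimulated wells; Controls: IL-6-only high control.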
# STAT3 inh-1 – reduces IL-6 driven STAT3 reporter signal; inhibition, % at 5.5 µM; actives 0.89% (n = 190,000); U3A cells, IL-6 STAT3-luciferase reporter, luminescence; host cell line lacks STAT1;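 active means inhibition above the mean inhibition across all screened compounds plus 3 SD, cut at about 44% in these data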;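 further: 0% = DMSO only wells and 100% = 100 µM nifuroxazide control wells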
# STAT3 inh-2 – confirmation of STAT3 signaling inhibitors | shares compounds with STAT3 inh-1 | U3A cells, IL-6 STAT3 luciferase reporter, luminescence; cell line lacks STAT1 | inhibition, % at 5.7 µM | actives 45% (n = 1,200);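 active means inhibition above the hit cutoff computed for the primary STAT3 screen, cut at about 44% in these data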;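 further: 0% = IL-6 plus DMSO and 100% = IL-6 plus nifuroxazide control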
# NFkB inh 2 – counter-screen for STAT3 inhibitors: NF-kappaB inhibition. inhibition, % at 5.7 µM. HEK293T NF-kB luciferase reporter, TNF-alpha induced. actives 36% (n = 1,200). shares compounds with STAT3 inh-1;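 active means inhibition above the mean of solvent-only control wells plus 3 SD, cutoff set per campaign, cut at about 13% in these data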;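 further: 0% = TNF-alpha with DMSO and 100% = TNF-alpha with MG high control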
# STAT1 inh STAT3c – STAT1 inhibition in STAT3 inhibitor counter-screen; shares compounds with STAT3 inh-1; NIH 3T3 STAT1-luciferase reporter, IFN-gamma induced, luminescence; inhibition, % at 5.7 µM; actives 27% (n = 1,200); AID 1317;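 active means inhibition above the mean plus 3 SD of solvent-only control wells, limit set per screening run, cut at about 16% in these data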;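 further: 0% = DMSO with IFN-gamma and 100% = nifuroxazide control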
# Active calls of the source: *; · = not tested or not shown. This is a sample that favours compounds with a hit; in the whole collection about 4.3% have one here.
SMILES,STAT1 blocker,STAT1 activator,STAT3 act,STAT3 inh-1,STAT3 inh-2,NFkB inh 2,STAT1 inh STAT3c
COc1ccccc1NC(=O)CSc1nc2n[nH]c(C)c2c(=N)n1-c1ccccc1Cl,-7,106,102,0,·,·,·
Nc1ccc(Sc2cnn(-c3ccccc3)c(=O)c2Cl)cc1,4,97,113,-8,·,·,·
CC1CCCCC1NS(=O)(=O)c1ccc(S(=O)(=O)NCc2ccncc2)cc1 (stereo unspecified),26,77,44,73*,48*,9,12
COc1ccc(N(Cc2cc(=O)[nH]c3ccccc23)C(=O)c2ccco2)cc1,14,87,118,-20,·,·,·
CNC1=C(N(C(C)=O)c2ccc(Br)cc2)C(=O)c2ccccc2C1=O,28,75,59,49*,53*,31*,41*
c1ccc(-c2n[nH]c3ccccc23)cc1,2,99,101,3,·,·,·
COC(=O)N/N=C/c1ccc(-c2cccc(Cl)c2)o1,-20,117,89,14,·,·,·
CCC(CC)NC(=O)c1cc([N+](=O)[O-])ccc1N1CCOCC1,-2,102,98,1,·,·,·
O=C(Nc1ccc(NC(=O)c2cc3ccccc3o2)cc1)c1ccc2c(c1)OCCO2,24,78,64,47*,51*,54*,23*
CN(C)c1ccc(-c2nnc(-c3cccs3)o2)cc1,25,75,56,55*,11,-28,-137
CN(C)/C=C1\C(=O)N(c2ccc(Cl)cc2)CS1(=O)=O,-31,128,102,4,·,·,·
Cc1ccc(N2C(=O)c3ccccc3C2Nc2ccccc2F)nc1 (stereo unspecified),7,93,96,10,·,·,·
CCCCCc1ccc(OCCCC[n+]2cccc(C)c2)c(CCCCC)c1,27,74,54,58*,48*,-1,26*
S=C(Cc1cccnc1)N1CCOCC1,1,99,91,12,·,·,·
Cc1ccccc1C(=O)OCCN(C)Cc1ccccc1,2,97,95,11,·,·,·
CCOc1cc(C(=S)N2CCOCC2)ccc1OS(=O)(=O)c1ccc(NC(C)=O)cc1,15,86,56,58*,45*,13,13
COc1ccc(Cl)cc1NC(=O)COC(=O)/C=C/c1c(C)nn(C2CCS(=O)(=O)C2)c1Cl (stereo unspecified),11,90,66,46*,32,1,-5
Cc1ccc2nc(Cl)c3nnnn3c2c1,23,78,109,2,·,·,·
Cc1ccsc1/C=C/c1ccc2ccccc2n1,16,86,69,46*,46*,20*,7
Cc1cc(C)n(Cc2ccc(NC(=O)c3ccc(COc4ccccc4Br)cc3)cc2)n1,5,89,59,52*,52*,9,-1
Cc1cc(=O)n2ccsc2n1,-7,107,104,-6,·,·,·
c1ccc(-c2cnc(-c3ccccc3)nc2)cc1,-24,123,57,54*,26,2,-68
COC(=O)c1ccncc1C(=O)Nc1ccc(F)cc1,1,100,98,10,·,·,·
Cc1cc(C)nc(Nc2n[nH]c(-c3ccc(C(C)(C)C)cc3)n2)n1,-18,115,64,47*,36,-16,-29
CN(CCc1ccccn1)C(=O)CCC1CCCN(C(=O)NC2CCCCC2)C1 (stereo unspecified),-20,116,107,-3,·,·,·
SMILES,STAT1 blocker,STAT1 activator,STAT3 act,STAT3 inh-1,STAT3 inh-2,NFkB inh 2,STAT1 inh STAT3c
NC(=O)c1ccc(-c2ncc(-c3ccccc3)o2)cc1,32,71,55,54*,2,20*,-44
Cc1ccc(N2C(=O)c3ccccc3C2O)nc1 (stereo unspecified),2,99,40,74*,44*,8,-21
O=C(Nc1cccc(Cl)c1)Nc1nc(-c2ccccc2)cs1,0,99,89,15,·,·,·
O=C(NCCc1ccccc1)c1ccc(NCC2CCCO2)c([N+](=O)[O-])c1 (stereo unspecified),-27,122,113,-8,·,·,·
Cc1cc(C)c(OCC(=O)NCC2CCCO2)c(C)c1 (stereo unspecified),-6,105,110,-8,·,·,·
c1ccc(C(Cc2nc(-c3ccncc3)no2)c2ccccc2)cc1,-15,114,48,65*,52*,7,-11
O=C(NCc1ccccn1)Nc1cccc(NC(=O)NCc2ccccn2)c1,-10,108,109,-6,·,·,·
COc1ccc(CCNc2ccc(N3C(=O)CC(C)C3=O)cc2[N+](=O)[O-])cc1OC (stereo unspecified),33,69,44,70*,58*,17*,14
O=C(Nc1ccc(Br)cc1F)c1cccnc1,-10,109,87,18,·,·,·
COC(=O)c1cccc(NC(=O)CSc2nc3cccnc3n2C)c1,7,93,57,57*,48*,4,7
COc1ccc(CNC(=O)Cc2nn(C)c(=O)c3ccccc23)cc1,27,75,59,51*,48*,13*,25*
O=C1C=C(NC2=CC3OC(c4ccccc4)OCC3OC2=O)CCC1 (stereo unspecified),18,84,57,51*,36,21*,18*
CC1(C)Oc2ccc(NC(=O)C3COc4ccccc4O3)cc2O1 (stereo unspecified),-22,120,46,64*,26,-15,-85
CCCOc1ccc(C(=O)Nc2ccc(N(C)C)cc2)cc1,-21,119,67,47*,30,-15,-42
COc1cccc(/C=N/Nc2nccnc2Cl)c1O,-4,102,34,83*,21,24*,-8
O=[N+]([O-])c1ccc(O)c(C=Nc2ccc3c(c2)OCCO3)c1,-12,111,64,44*,-21,-16,-41
Cc1ccc(/C=C/c2nnc(-c3ccccc3)o2)cc1,-7,106,78,32,·,·,·
Cc1cc(CN(C)C(=O)c2cc(COc3ccc4ncccc4c3)on2)on1,21,80,55,58*,56*,19*,19*
Cc1cc(C(F)(F)F)nc(SCCN2CCOCC2)c1C#N,17,83,97,7,·,·,·
O=C(NNC(=O)c1cc([N+](=O)[O-])ccc1Cl)c1cccs1,7,94,97,6,·,·,·
CCC(=O)Nc1nc2c(OC)ccc(OC)c2s1,-4,104,101,7,·,·,·
CCN(CC)c1ccc(C(=S)NC2CCCCC2)cc1,-15,110,99,6,·,·,·
COc1cccc(-c2ccc(SCC(=O)N3CCc4ccccc43)nn2)c1,13,88,90,15,·,·,·
O=C1/C(=C/c2ccc(N3CCCC3)cc2)NC(=S)N1C1CC1,-17,116,91,10,·,·,·
COc1ccc(/C(N)=N/OC(=O)c2cccc([N+](=O)[O-])c2)cc1OC,-1,100,88,15,·,·,·
